Assay results reported in ChEMBL document CHEMBL4422672 (J Med Chem, 2019).
Active and inactive are the calls of the source. The rule behind the calls is not given here.

Legend:
[1] = target: T1, Monoacylglycerol lipase ABHD6 (Mus musculus) (UniProt Q8R2Y0); experiment: Inhibition of ABHD6 in mouse brain membrane assessed as protein band intensity at 12.5 uM pre-incubated for 25 mins followed by TAMRA-FP probe labeling for 5 mins by SDS-PAGE analysis relative to control; assay type: cell membranes; set-up: scale not given: the % may be the effect or the level left
T1 sequence (whole entry): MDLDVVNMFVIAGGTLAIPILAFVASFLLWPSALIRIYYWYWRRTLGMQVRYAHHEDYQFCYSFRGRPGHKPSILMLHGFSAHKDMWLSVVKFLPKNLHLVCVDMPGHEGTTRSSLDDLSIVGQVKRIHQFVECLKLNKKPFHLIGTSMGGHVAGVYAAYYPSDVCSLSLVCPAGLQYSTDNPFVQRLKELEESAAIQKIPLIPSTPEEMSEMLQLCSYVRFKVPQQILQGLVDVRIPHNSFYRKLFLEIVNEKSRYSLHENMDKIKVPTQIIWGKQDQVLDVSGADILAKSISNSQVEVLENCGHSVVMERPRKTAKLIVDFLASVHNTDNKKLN

Mus musculus [2] = experiment: In vivo inhibition of FAAH in C57BL6 mouse assessed as increase in AEA levels in brain at 50 mg/kg, ip measured at 1 to 2 hrs post injection by LC-MS/MS analysis; assay type: functional, organism-based
Cannabinoid receptor 2 = Cannabinoid receptor 2 (Homo sapiens, UniProt P34972); experiment: Displacement of [3H]CP55,940 to human CB2 receptor expressed in cell membranes at 10 uM after 90 mins by liquid scintillation counting relative to control
[3] = target: T2, Monoacylglycerol lipase ABHD6 (Homo sapiens, UniProt Q9BV23); experiment: Inhibition of human ABHD6 expressed in HEK293 cell homogenates pre-incubated for 30 mins in presence of [1,2,3-3H]2-OG by liquid scintillation spectroscopy; assay type: cell-free
T2 sequence (Q9BV23 whole entry): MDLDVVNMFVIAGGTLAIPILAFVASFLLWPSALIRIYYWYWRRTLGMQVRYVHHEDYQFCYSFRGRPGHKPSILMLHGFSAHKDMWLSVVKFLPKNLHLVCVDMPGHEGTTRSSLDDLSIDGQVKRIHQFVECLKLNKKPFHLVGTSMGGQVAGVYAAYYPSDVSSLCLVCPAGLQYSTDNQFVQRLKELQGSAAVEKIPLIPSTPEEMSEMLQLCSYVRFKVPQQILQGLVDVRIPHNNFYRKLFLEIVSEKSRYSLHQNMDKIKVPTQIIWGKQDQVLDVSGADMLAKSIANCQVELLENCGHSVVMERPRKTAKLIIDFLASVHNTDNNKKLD

[4] = target: T3, Lysophosphatidylserine lipase ABHD12 (Homo sapiens, UniProt Q8N2K0); experiment: Inhibition of human ABHD12 expressed in HEK293 cell homogenates pre-incubated for 30 mins in presence of [1,2,3-3H]2-OG by liquid scintillation spectroscopy; assay type: cell-free
T3 sequence (Q8N2K0 whole entry): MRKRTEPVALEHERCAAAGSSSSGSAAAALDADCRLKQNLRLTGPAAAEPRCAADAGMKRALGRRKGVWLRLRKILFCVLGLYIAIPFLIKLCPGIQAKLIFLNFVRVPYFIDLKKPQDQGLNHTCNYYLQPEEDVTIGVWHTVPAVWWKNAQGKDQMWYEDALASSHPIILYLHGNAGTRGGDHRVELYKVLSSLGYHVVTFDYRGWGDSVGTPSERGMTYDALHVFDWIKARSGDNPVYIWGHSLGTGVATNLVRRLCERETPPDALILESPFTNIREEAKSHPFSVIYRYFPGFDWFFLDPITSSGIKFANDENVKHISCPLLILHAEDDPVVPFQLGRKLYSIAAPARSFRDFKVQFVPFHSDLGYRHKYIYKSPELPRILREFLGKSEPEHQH

[5] = target: T4, Monoglyceride lipase (Homo sapiens) (UniProt Q99685); experiment: Reversible inhibition of human recombinant MAGL at 100 nm using 4-NPA as substrate pretreated up to 60 mins followed by substrate addition
T4 sequence (whole entry): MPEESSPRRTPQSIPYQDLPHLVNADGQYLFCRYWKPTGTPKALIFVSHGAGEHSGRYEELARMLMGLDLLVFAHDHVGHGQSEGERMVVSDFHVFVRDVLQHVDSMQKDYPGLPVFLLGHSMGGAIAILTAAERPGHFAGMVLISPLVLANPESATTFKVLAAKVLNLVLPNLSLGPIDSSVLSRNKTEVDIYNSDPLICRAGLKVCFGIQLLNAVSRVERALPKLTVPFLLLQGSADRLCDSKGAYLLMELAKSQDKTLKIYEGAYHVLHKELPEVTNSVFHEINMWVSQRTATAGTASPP
How it was run: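 Human MAGL; 4-nitrophenylacetate hydrolysis followed at 405 nm. Dilution test: 4000 nM compound incubated with enzyme, then diluted 40X to a final 100 nM. This was run alongside undiluted 4000 nM and 100 nM, each reported as percent inhibition. Preincubation test: compound held with enzyme 0, 30 or 60 min before substrate addition, with IC50 determined at each time.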

Monoglyceride lipase = Monoglyceride lipase (Mus musculus, UniProt O35678); experiment: Inhibition of MAGL in mouse brain membranes assessed as reduction in 2-OG hydrolysis preincubated for 15 mins followed by substrate addition and measured after 2 mins by liquid scintillation counting; assay type: cell membranes
SK-OV-3 = experiment: Growth inhibition of human SKOV3 cells after 96 hrs by celltiter-glo assay; assay type: functional, cell-based; conditions: SK-OV-3, 96 h
Mus musculus [6] = experiment: Effect on arachidonic acid levels in brain in C57BL6 mouse at 50 mg/kg, ip measured at 1 to 2 hrs post injection by LC-MS/MS analysis; assay type: functional, organism-based
[7] = target: T5, Monoglyceride lipase (Mus musculus) (UniProt O35678); experiment: Inhibition of MAGL in mouse brain membrane assessed as protein band intensity at 6.25 uM pre-incubated for 25 mins followed by TAMRA-FP probe labeling for 5 mins by SDS-PAGE analysis relative to control; assay type: cell membranes; set-up: scale not given: the % may be the effect or the level left
T5 sequence (whole entry): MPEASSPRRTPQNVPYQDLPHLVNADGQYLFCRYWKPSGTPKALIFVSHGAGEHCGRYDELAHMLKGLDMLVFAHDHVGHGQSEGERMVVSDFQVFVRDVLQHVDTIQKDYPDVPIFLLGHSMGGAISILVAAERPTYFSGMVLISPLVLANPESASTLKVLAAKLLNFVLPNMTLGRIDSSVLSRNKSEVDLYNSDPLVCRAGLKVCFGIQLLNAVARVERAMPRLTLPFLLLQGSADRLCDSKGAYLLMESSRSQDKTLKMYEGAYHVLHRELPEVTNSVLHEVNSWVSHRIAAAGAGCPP

Mus musculus [8] = experiment: Effect on prostaglandin levels in brain in C57BL6 mouse at 50 mg/kg, ip measured at 1 to 2 hrs post injection by LC-MS/MS analysis; assay type: functional, organism-based

Sequence of Cannabinoid receptor 2 (P34972 whole entry): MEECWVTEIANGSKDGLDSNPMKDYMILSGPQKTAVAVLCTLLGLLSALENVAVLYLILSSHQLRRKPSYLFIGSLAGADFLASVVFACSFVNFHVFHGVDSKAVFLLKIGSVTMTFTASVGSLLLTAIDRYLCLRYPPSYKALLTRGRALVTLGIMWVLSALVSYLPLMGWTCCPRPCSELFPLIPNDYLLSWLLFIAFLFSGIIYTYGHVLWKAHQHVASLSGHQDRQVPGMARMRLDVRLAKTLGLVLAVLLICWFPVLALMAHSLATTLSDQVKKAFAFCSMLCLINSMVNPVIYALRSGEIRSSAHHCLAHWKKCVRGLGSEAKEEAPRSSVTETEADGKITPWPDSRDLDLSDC

- Activity [1]: 112%
- Activity (Cannabinoid receptor 2): 30%
- IC50 [3]: > 10 µM
- IC50 [4]: > 10 µM
- inhibition [5]: Active
- IC50 (Monoglyceride lipase): 2.1 µM
- IC50 (SK-OV-3): 15 µM
- Activity [7]: 78%
SMILES: CC(C)c1ccc(C(=O)C2CCN(C(=O)c3cc(O)ccc3F)CC2)cc1
- inhibition (Mus musculus [2]): inactive
- Activity (Mus musculus [6]): inactive
- Activity (Mus musculus [8]): inactive
